Experimental data: ChEMBL document CHEMBL3525967, “In vitro glucuronidation of the antibacterial triclocarban and its oxidative metabolites” (Drug Metab Dispos, 2012)

Columns and labels:
Assay type in all cases: ADME
[1] = Drug excretion in human urine; details: read-out: Drug excretion
[2] = target: T1, UDP-glucuronosyltransferase 1A8 (Homo sapiens, UniProt Q9HAW9); assay: Drug metabolism assessed as human UGT1A8-mediated N-glucuronide-triclocarban formation expressed in baculovirus infected insect sf9 cells incubated for 5 mins prior to UDPGA addition measured after 5 to 30 mins by LC-UV analysis
T1 sequence (Q9HAW9 whole entry): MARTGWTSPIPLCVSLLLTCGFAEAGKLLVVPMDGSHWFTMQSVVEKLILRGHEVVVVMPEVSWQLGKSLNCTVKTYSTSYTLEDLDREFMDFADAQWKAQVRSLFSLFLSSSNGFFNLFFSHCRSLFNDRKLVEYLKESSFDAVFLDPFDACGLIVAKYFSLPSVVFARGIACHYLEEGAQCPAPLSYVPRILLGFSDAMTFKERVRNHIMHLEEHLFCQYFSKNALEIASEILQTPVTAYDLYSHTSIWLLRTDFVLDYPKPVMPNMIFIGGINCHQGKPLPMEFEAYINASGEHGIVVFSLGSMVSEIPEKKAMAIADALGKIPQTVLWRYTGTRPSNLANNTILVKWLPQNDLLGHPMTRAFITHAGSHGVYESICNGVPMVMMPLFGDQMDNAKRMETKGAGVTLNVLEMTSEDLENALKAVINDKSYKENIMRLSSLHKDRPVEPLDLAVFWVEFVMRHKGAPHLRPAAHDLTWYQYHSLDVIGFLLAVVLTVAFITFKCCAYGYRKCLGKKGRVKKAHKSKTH
Outline: (§1)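 Microsomes or UGT Supersomes (5 µg protein) were held 15 min on ice with alamethicin in 100 mM potassium phosphate pH 7.4. TCC was added at 10 µM (2% DMSO) with 10 mM MgCl2 and 10 mM saccharolactone, pre-warmed 5 min at 37 °C, then started with UDPGA. Samples at 5, 10, 15 and 30 min were quenched in ACN. Product was read by LC-UV at 265 nm; rate came from regression over time, three incubations.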

[3] = Drug metabolism in B6C3F1 mouse liver microsomes assessed as N-glucuronide-triclocarban formation incubated for 5 mins prior to UDPGA addition measured after 5 to 30 mins by LC-UV analysis; outline: as §1
[4] = Drug metabolism in B6C3F1 mouse liver microsomes assessed as N'-glucuronide-triclocarban formation incubated for 5 mins prior to UDPGA addition measured after 30 mins by LC-UV-ESI-MS/MS analysis; details: 0.5 h
Outline: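 TCC was incubated at 10 µM (2% DMSO) in 100 mM phosphate pH 7.4 with alamethicin-treated microsomes or Supersomes, 10 mM MgCl2 and 10 mM saccharolactone. After 5 min pre-incubation at 37 °C, UDPGA was added to start the reaction. Protein was raised up to 2 mg/mL. Samples were quenched in ACN with 1 µM DCC internal standard, centrifuged, and N-glucuronides detected by LC-ESI-MS/MS in SRM mode.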

[5] = target: T2, UDP-glucuronosyltransferase 1A10 (Homo sapiens, UniProt Q9HAW8); assay: Drug metabolism assessed as human UGT1A10-mediated N-glucuronide-triclocarban formation expressed in baculovirus infected insect sf9 cells incubated for 5 mins prior to UDPGA addition measured after 5 to 30 mins by LC-UV analysis; outline: as §1
T2 sequence (Q9HAW8 whole entry): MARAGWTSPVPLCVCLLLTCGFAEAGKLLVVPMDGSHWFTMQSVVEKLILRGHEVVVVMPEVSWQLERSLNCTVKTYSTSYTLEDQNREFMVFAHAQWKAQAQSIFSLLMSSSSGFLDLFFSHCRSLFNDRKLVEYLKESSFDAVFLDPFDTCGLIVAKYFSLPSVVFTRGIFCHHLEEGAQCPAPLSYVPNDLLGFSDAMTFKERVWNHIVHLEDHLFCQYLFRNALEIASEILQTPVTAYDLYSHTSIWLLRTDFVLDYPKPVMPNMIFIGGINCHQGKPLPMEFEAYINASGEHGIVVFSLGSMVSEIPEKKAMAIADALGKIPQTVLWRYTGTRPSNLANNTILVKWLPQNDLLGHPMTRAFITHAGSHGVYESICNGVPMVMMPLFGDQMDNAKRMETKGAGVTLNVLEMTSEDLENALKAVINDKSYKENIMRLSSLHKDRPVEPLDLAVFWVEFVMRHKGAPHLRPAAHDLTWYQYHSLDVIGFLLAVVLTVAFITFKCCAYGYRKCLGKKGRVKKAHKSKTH

[6] = target: T3, UDP-glucuronosyltransferase 2B15 (Homo sapiens, UniProt P54855); assay: Drug metabolism assessed as human UGT2B15-mediated N-glucuronide-triclocarban formation expressed in baculovirus infected insect sf9 cells incubated for 5 mins prior to UDPGA addition measured after 5 to 30 mins by LC-UV analysis; outline: as §1
T3 sequence (P54855 whole entry): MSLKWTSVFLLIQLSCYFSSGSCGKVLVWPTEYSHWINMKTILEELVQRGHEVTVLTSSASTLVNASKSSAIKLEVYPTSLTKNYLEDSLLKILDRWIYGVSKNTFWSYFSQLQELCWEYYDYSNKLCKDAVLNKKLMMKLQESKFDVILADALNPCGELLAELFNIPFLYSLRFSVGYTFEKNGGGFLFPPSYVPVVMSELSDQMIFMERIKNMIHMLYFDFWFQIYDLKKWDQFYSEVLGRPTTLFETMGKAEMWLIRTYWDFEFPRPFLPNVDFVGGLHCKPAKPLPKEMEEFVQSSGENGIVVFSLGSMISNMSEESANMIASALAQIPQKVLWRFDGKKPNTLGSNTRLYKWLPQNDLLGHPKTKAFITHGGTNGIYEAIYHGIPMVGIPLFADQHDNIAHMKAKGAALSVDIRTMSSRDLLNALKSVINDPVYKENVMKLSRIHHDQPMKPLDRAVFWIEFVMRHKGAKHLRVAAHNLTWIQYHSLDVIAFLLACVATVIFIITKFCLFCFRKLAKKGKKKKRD

[7] = target: T3, UDP-glucuronosyltransferase 2B15; assay: Drug metabolism assessed as human UGT2B15-mediated N'-glucuronide-triclocarban formation expressed in baculovirus infected insect sf9 cells incubated for 5 mins prior to UDPGA addition measured after 5 to 30 mins by LC-UV analysis; outline: as §1

O=C(Nc1ccc(Cl)cc1)Nc1ccc(Cl)c(Cl)c1 [TRICLOCARBAN]
dose excreted [1]: 25%
Drug metabolism [2]: metabolite_not_detected
Drug metabolism [3]: metabolite_not_detected
Drug metabolism [4]: metabolite_detected
Drug metabolism [5]: metabolite_not_detected
Drug metabolism [6]: metabolite_not_detected
Drug metabolism [7]: metabolite_not_detected
